Measured values from different studies.
Each line is one published result; the experiments were not run side by side.
CA9: Carbonic anhydrase 9 (CA9, Homo sapiens, UniProt Q16790)
PKN1: Serine/threonine-protein kinase N1 (PKN1, Homo sapiens, UniProt Q16512)
HRH1: Histamine H1 receptor (HRH1, Homo sapiens, UniProt P35367)
MAOB: Amine oxidase [flavin-containing] B (MAOB, Homo sapiens, UniProt P27338)
PADI4: Protein-arginine deiminase type-4 (PADI4, Homo sapiens, UniProt Q9UM07)

For `O=C(c1ccc(Cl)cc1)N(Cc1ccccc1)C1CCCCC1`, the inhibition was 7.1% (Muscarinic acetylcholine receptor M4 (CHRM4, Homo sapiens, UniProt P08173); cell-free assay; 10 µM).
`CCOC(=O)C1CSc2[nH]c(=O)sc2C1c1cn(-c2ccccc2)nc1-c1ccc(Br)cc1` (stereo not drawn) gave an inhibition of 61% (CA9; enzyme activity, inhibitor; 1 µM).
`S=C(NCc1ccc2c(c1)OCO2)N1CCN(c2ncnc3c2oc2ccccc23)CC1` has an activity vs control of 98% (PKN1; enzyme activity, inhibitor; 1 µM).
With `COc1cc(NC(C)=O)c(Cl)cc1C(=O)Nc1nccs1` the inhibition was 2.5% (Beta-1 adrenergic receptor (ADRB1, Homo sapiens, UniProt P08588); cell-free assay; 10 µM).
`CCOC(=O)C1CSc2[nH]c(=O)sc2C1c1cn(-c2ccccc2)nc1-c1ccc(OC)cc1` (stereo not drawn) gave an inhibition of 21.5% (CA9; enzyme activity, inhibitor; 10 nM).
`CCC(=O)N1CCN(c2ccc(-n3c(=O)ccc4cnc5ccc(-c6cnc7ccccc7c6)cc5c43)cc2C(F)(F)F)CC1` has an activity vs control of 97% (PKN1; enzyme activity, inhibitor; 1 µM).
For `CN1CCC(=C(c2ccccc2)c2ccccc2)CC1`, the koff was 0.00583 s⁻¹ (HRH1; binding).
`CC(C)(O)[C@H]1CC[C@H](Nc2ccc3ncc(-c4cccc(C(F)(F)F)c4)n3n2)CC1` has a remaining activity of 80.6% (Receptor-interacting serine/threonine-protein kinase 3 (RIPK3, Homo sapiens, UniProt Q9Y572); enzyme activity, inhibitor; 1 µM).
For `CN1CCC(=C2c3ccccc3CCc3ccccc32)CC1`, the koff was 8.33e-05 s⁻¹ (HRH1; binding).
`O=C1NC(=S)C(=Cc2cn(-c3ccccc3)nc2-c2ccc(Br)cc2)S1` has an inhibition of 33.5% (CA9; enzyme activity, inhibitor; 0.1 µM).
With `O=C(Nc1ccc([N+](=O)[O-])cc1Cl)c1ccc2c(c1)OCO2` the inhibition was 62% (MAOB; enzyme activity, inhibitor; 1 µM, 20 min).
With `C=CC(=O)Nc1cc(N2CCN(CC)CC2)ccc1Nc1cc(N(C)C(=O)Nc2c(Cl)c(OC)cc(OC)c2Cl)ncn1` the activity vs control was 103% (PKN1; enzyme activity, inhibitor; 1 µM).
`N=C(CF)NCCC[C@H](NC(=O)c1ccccc1C(=O)O)c1nn[nH]n1` has a kinact/KI of 780 M⁻¹ s⁻¹ (PADI4; enzyme activity, inhibitor).
For `CCn1c(=O)c(-c2ccc(Cl)cc2Cl)cc2cnc(Nc3ccc(N4CCNCC4)c(F)c3)nc21`, the activity vs control was 47% (PKN1; enzyme activity, inhibitor; 1 µM).
For `CCOC(=O)C1CSc2[nH]c(=O)sc2C1c1cn(-c2ccccc2)nc1-c1ccc(C)cc1` (stereo not drawn), the inhibition was 76.9% (CA9; enzyme activity, inhibitor; 10 µM).
`O=C(Nc1ccc(N2C(=O)c3ccccc3C2=O)c(Cl)c1)c1ncccc1Cl` has an Emax of 102% (Metabotropic glutamate receptor 1 (GRM1, Homo sapiens, UniProt Q13255); calcium signal, positive allosteric modulator; T-REx-293).
For `Cl.Cl.c1cc(-c2cnn3cc(-c4ccc(OCCN5CCCCC5)cc4)cnc23)ccn1`, the activity vs control was 32% (PKN1; enzyme activity, inhibitor; 1 µM).
`CC(C)(C)n1nnc([C@H](CCCNC(=N)CCl)NC(=O)c2ccccc2)n1` gave a kinact/KI of 11.8 M⁻¹ s⁻¹ (PADI4; enzyme activity, inhibitor).
The inhibition of `CCOC(=O)C1CSc2[nH]c(=O)sc2C1c1cn(-c2ccccc2)nc1-c1ccccc1` (stereo not drawn) is reported as 29% (CA9; enzyme activity, inhibitor; 0.1 µM).
`CC(C)(C)n1nnc([C@H](CCCNC(=N)CF)NC(=O)c2ccc(-c3ccccc3)cc2)n1` has a kinact/KI of 20.8 M⁻¹ s⁻¹ (PADI4; enzyme activity, inhibitor).
With `O=C(Nc1ccc([N+](=O)[O-])cc1[N+](=O)[O-])c1ccccc1O` the inhibition was 18% (MAOB; enzyme activity, inhibitor; 1 µM, 20 min).
For `Cc1ccc(-c2nn(-c3ccccc3)cc2C2c3sc(=O)[nH]c3SC3C(=O)N(c4ccccc4)C(=O)C32)cc1` (stereo not drawn), the inhibition was 17.8% (CA9; enzyme activity, inhibitor; 10 nM).
`Nc1ncnc2c1ncn2[C@@H]1O[C@H](COP(=O)(O)OP(=O)(O)O)[C@@H](O)[C@H]1O` gave a ΔTm of 4.5 to 4.8 °C (Katanin p60 ATPase-containing subunit A1 (Homo sapiens, UniProt O75449, D210C); thermal stability, DSF; 1 mM).
The activity vs control of `COc1cc2ncnc(Nc3ccc(F)c(Cl)c3)c2cc1NC(=O)/C=C/CN1CCCCC1` is reported as 87% (PKN1; enzyme activity, inhibitor; 1 µM).
With `O=C(Nc1ccccc1)c1cc(Cl)ccc1O` the inhibition was 44% (MAOB; enzyme activity, inhibitor; 1 µM, 20 min).
`COc1cc2c(CCNC(C)=O)c[nH]c2cc1O` gave a Km of 8.2 µM (Sulfotransferase 1A1 (SULT1A1, Homo sapiens, UniProt P50225); enzyme activity, substrate; pH 7).
`CCOc1ccc(C(=O)Nc2ccc([N+](=O)[O-])cc2C(F)(F)F)cc1OCC` gave an inhibition of 62% (MAOB; enzyme activity, inhibitor; 1 µM, 20 min).
With `CC(C)CCN1c2nc(Nc3cc(F)c(O)c(F)c3)ncc2N(C)C(=O)C1C` (stereo not drawn) the activity vs control was 64% (PKN1; enzyme activity, inhibitor; 1 µM).
For `O=C(Nc1ccccn1)c1ccc(Cl)cc1`, the inhibition was 11% (MAOB; enzyme activity, inhibitor; 1 µM, 20 min).
`CN1CCC(C2c3ccccc3CCc3ccccc32)CC1` gave a kon of 717000 M⁻¹ s⁻¹ (HRH1; binding).
For `COc1cc([N+](=O)[O-])ccc1NC(=O)c1ccc2c(c1)OCO2`, the inhibition was 47% (MAOB; enzyme activity, inhibitor; 1 µM, 20 min).
`C[C@@H]1CN(CC(=O)Nc2ccc3c(c2)Cc2cccc(-c4cc(=O)cc(N5CCOCC5)o4)c2S3)C[C@H](C)O1` has an activity vs control of 79% (PKN1; enzyme activity, inhibitor; 1 µM).
For `CCOc1ccc(C(=O)Nc2ccc(Br)cc2)cc1OCC`, the inhibition was 13% (MAOB; enzyme activity, inhibitor; 1 µM, 20 min).
For `N=C(CF)NCCC[C@H](NC(=O)c1ccc(-c2ccccc2)cc1)c1nn[nH]n1`, the kinact/KI was 3.5 M⁻¹ s⁻¹ (PADI4; enzyme activity, inhibitor).
`CN1CCN(C2c3ccccc3CCc3ccccc32)CC1` has a kon of 567000 M⁻¹ s⁻¹ (HRH1; binding).
`Cc1cc([N+](=O)[O-])ccc1NC(=O)c1ccc2c(c1)OCO2` has an inhibition of 24% (MAOB; enzyme activity, inhibitor; 1 µM, 20 min).
